Assay outcomes: PubChem BioAssay, several laboratories
SR-BI HDL uptake = inhibitors of SR-BI mediated HDL lipid uptake, primary screen, ldlA[mSR-BI] cells, fluorescence, single point; ldlA[mSR-BI] CHO cells, DiI-HDL uptake fluorescence, 3 h; Scavenger receptor class B member 1 (Mus musculus), Q61009; inhibition, % at 12.5 µM; 320,000 tested, 0.96% active;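 active means mean replicate inhibition of at least 70% and a set share of replicates each scoring 70 or more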;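 further: 0% = median of neutral control wells and 100% = median of positive control wells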
Target sequence (Q61009 whole entry, looked up): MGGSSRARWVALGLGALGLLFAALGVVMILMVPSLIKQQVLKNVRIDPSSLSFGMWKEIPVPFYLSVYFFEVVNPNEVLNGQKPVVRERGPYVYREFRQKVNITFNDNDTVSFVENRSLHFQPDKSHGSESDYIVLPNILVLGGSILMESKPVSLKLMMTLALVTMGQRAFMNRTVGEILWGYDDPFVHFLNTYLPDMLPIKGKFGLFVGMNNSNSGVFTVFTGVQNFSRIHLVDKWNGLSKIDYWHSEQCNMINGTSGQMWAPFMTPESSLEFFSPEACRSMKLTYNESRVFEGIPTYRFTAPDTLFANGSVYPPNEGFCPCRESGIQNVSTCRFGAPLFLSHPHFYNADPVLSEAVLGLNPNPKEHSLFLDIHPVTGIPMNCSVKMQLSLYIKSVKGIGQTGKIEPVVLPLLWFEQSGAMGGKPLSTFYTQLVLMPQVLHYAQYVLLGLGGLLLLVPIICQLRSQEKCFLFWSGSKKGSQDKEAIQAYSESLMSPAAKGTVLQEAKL
HIF activator = HIF pathway transcriptional activators, primary screen, cell-based, U2OS HRE-luciferase, luminescence; U2OS HRE-luciferase reporter; normalized: DMSO 0%, desferrioxamine 100%; activation, % at 7.5 µM (by protocol); 300,000 tested, 0.32% active; AID 1910, 2009;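 active means mean activation of at least 10% of the iron chelator positive control signal, with at least half of replicates also reaching 10%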
AHR activator = AHR activators, primary screen, cell-based, luminescence, luciferase reporter, human; Aryl hydrocarbon receptor (Homo sapiens), P35869; AHR-responsive luciferase reporter cells; activation, % at 5 µM; 320,000 tested, 2.5% active; in the data active means activation above about 47%;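 further: 0% = vehicle wells and 100% = reference agonist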
SR-BI uptake up = activators of SR-BI mediated DiI-HDL uptake, primary screen, ldlA[mSR-BI] CHO cells, DiI fluorescence; 320,000 tested, 0.096% active; 3 h; 100 = double the neutral-control signal; AID 504775, 2011; activation, % at 12.5 µM;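 active means mean replicate activation of at least 60% and every replicate at or above 60%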;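 further: 0% = median plate neutral-control signal and 100% = twice that signal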
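Material: SR-BI-overexpressing, LDLR-lacking CHO cells | Dosing: Single compound concentration, delivered by pin transfer | Probe or stimulus: Labelled HDL, 10 µg/mL | Signal: Bottom-read cell fluorescence after medium removal, ex 550/em 595 nm | Schedule: 3 h, 37 °C | Evaluation: HDL uptake via cellular fluorescence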
FXN GAA850 act = FXN promoter activators, primary screen, cell-based, luciferase luminescence, HEK293 lucGAA850; HEK293 lucGAA850 FXN promoter luciferase reporter, 24 h; percent of 10 µM SAHA response; activation, % at 6 µM; 360,000 tested, 0.56% active;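 active means activation above the average of all compounds screened plus 3 SD, cutoff fixed separately per campaign, cut at about 7.5% in these data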;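 further: 0% = DMSO wells and 100% = 10 µM SAHA wells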
ABCB6 inh MLPCN = ABCB6 transporter inhibitors, primary screen, K562-ABCB6 cells, flow cytometry, MLPCN library | 360,000 tested, 0.19% active | ATP-binding cassette sub-family B member 6 (Homo sapiens), Q9NP58 | fluorescence ratio to DMSO, % at 10 µM | AID 602162, 2011 | K562-ABCB6 porphyrin accumulation, 1 h; stronger effect = lower value;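 active means fluorescence ratio to DMSO below 75%, the collection mean minus 3 SD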;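 further: signal is porphyrin accumulated inside mitochondria; 100% equals median channel fluorescence of DMSO control wells; lower ratio means ABCB6 inhibition with less porphyrin fluorescence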
An asterisk follows results filed as active; nt = not tested or not shown. Most compounds without a hit are left out; they make up all but 3.9% or so of the library.

SMILES | SR-BI HDL uptake | HIF activator | AHR activator | SR-BI uptake up | FXN GAA850 act | ABCB6 inh MLPCN
COc1nnc(-c2ccc(N3CCCCC3)c(N)c2)c2ccccc12 | 35 | 1 | 64* | nt | 4 | 96
COc1cc(/C=N/Nc2ccccc2[N+](=O)[O-])cc(OC)c1O | 79* | 2 | 15 | -79 | 4 | 85
Cc1cc(C(=O)COC(=O)C2=NNC(=O)CC2)c(C)n1CCc1ccccc1 | 22 | 0 | 69* | -22 | 0 | 95
COc1cccc(/C=N/Nc2nnc(C)n2N)c1OCc1ccccc1Cl | -3 | -1 | 57* | 3 | -2 | 101
CCN(CC)c1ccc(-c2nc3cnccn3c2NC2CCCC2)cc1 | 24 | 1 | 69* | -24 | 2 | 116
NNC(=O)c1ccc(COc2ccc3ccccc3c2)o1 | 29 | 1 | 80* | -29 | 1 | 92
Nc1cc(Cl)nc(N/N=C/c2ccccc2[N+](=O)[O-])n1 | 50 | 2 | 52* | -50 | 5 | 95
CCN(C(=O)COC(=O)c1ccccc1NCc1ccco1)c1c(N)n(Cc2ccccc2)c(=O)[nH]c1=O | 73* | nt | nt | -73 | -2 | 102
CC1CCCN(CCOCCOc2ccc(Br)cc2Cl)C1 (centres undefined) | -33 | 0 | -1 | 33 | 1 | 89
Cc1ccc(NC(=O)CNC(=O)COc2ccccc2)nc1 | 1 | 0 | 35 | -1 | -2 | 104
N#Cc1c(NC(=O)CN2CCCCC2)sc2c1CCC2 | -4 | 0 | -1 | 4 | -2 | 92
CCCCn1ccnc1C(=O)c1cc(S(=O)(=O)N2CCOCC2)ccc1C | -13 | 0 | -2 | 13 | -4 | 97
COc1ccc(C(=O)Nc2ccc(NC(=O)c3cc(OC)c(OC)c(OC)c3)cn2)cc1 | 77* | 0 | 1 | -77 | -3 | 99
CC(C)c1ccc(NC2CCCN(C(=O)CCN3Cc4ccccc4C3=O)C2)cc1 (centres undefined) | -12 | 0 | 4 | 12 | 1 | 99
O=C1CC(c2ccccc2)CC(O)=C1C=Nc1cccc(Cl)c1 (centres undefined) | -2 | 0 | 48* | 2 | 0 | 105
CCC(Sc1ncccn1)C(=O)Nc1cc(C)on1 (centres undefined) | -5 | 1 | 1 | 5 | -1 | 100
CSC(=Nc1ccccc1)C(C#N)c1nc2ccccc2[nH]1 (centres undefined) | 27 | 0 | 18 | -27 | 7 | 98
Cc1ccc(-c2cc(N)n3nc(-c4ccc(C)cc4)cc3n2)cc1 | -19 | 0 | -6 | 19 | 1 | 97
NC(=O)c1oc2ccccc2c1NC(=O)c1ccco1 | -9 | nt | 47* | 9 | -1 | 102
Cc1ccccc1-c1cc(-c2ccccc2O)on1 | 11 | 1 | 73* | -11 | 5 | 100
COc1ccc(C)cc1NC(=O)C(OC(=O)c1cnc(C)cn1)c1ccccc1 (centres undefined) | -24 | 0 | 60* | 24 | 1 | 101
COc1ccc(-c2nnn(Cc3ccccc3)n2)cc1OC | 4 | 1 | 3 | -4 | 2 | 95
O=C(Nc1ccc(Cl)c(Cl)c1)Nc1nccs1 | nt | 4 | 59* | nt | 2 | 90
N#CCCN/N=C(/Cc1nc2ccccc2[nH]1)c1ccc(Cl)cc1 | nt | 1 | 48* | nt | nt | nt
CCN(CC)CCn1c(=O)n(-c2ccc(Cl)cc2)c(=O)c2c3c(sc21)CN(C)CC3 | -21 | 1 | 90* | 21 | 0 | 102
SMILES | SR-BI HDL uptake | HIF activator | AHR activator | SR-BI uptake up | FXN GAA850 act | ABCB6 inh MLPCN
COc1ccc(-c2[nH]c(-c3ccc(C(=O)O)cc3)nc2-c2ccccc2)cc1 | 12 | 0 | -1 | -12 | -2 | 98
CSc1nc2ccc3nc(NC(=O)c4cccs4)sc3c2s1 | 63 | 1 | 13 | -63 | -1 | 96
O=C(Cn1c(=O)c2cccn2c2cccnc21)N1CCN(c2ccc(Cl)cc2)CC1 | 28 | 0 | 1 | -28 | 1 | 98
Cc1c(C(=O)Nc2nc(-c3ccccn3)cs2)oc2ccccc12 | 3 | nt | 64* | -3 | 0 | 100
CN(C(=O)COc1ccc(Cl)cc1)C1(C)CCS(=O)(=O)C1 (centres undefined) | -12 | -59 | 1 | 12 | 0 | 95
O=C(Nc1cc(Cl)ccc1-n1cncn1)c1ccc(Br)o1 | -14 | 1 | 61* | 14 | 1 | 98
CN(C)CCCOC(=O)c1ccccc1 | -7 | -1 | -2 | 7 | 0 | 88
O=C(Nc1nccs1)c1cc(Cl)nc2ccccc12 | 6 | 0 | 68* | -6 | -1 | 96
O=C(Cn1cnc2ccccc2c1=O)Nc1ccc(S(=O)(=O)N2CCOCC2)cc1 | -1 | 0 | 47* | 1 | 0 | 94
C=CCc1ccc(OCCOc2cccc3cccnc23)c(OC)c1 | 31 | 0 | 45 | -31 | 2 | 96
COc1ccc(S(=O)(=O)NC(Cc2ccccc2)C(=O)O)cc1 (centres undefined) | -11 | 0 | -1 | 11 | 2 | 95
COc1ccccc1NC(=O)c1cc2ccc(O)cc2o/c1=N\O | nt | 1 | -1 | nt | -1 | 114
O=C(N/N=C/c1ccc([N+](=O)[O-])o1)c1cn(-c2ccccc2)nc1-c1ccc(Cl)cc1 | 112* | 0 | 9 | -112 | 4 | 138
CCCCCC(=O)NNC(=S)NC(=O)c1cccc([N+](=O)[O-])c1 | -22 | 62* | 1 | 22 | 0 | 95
Cc1ccc(NC(=O)N2CCC(NC(=O)c3cccc(C)c3)CC2)cc1 | 17 | 150* | 4 | -17 | 3 | 96
CN(C)S(=O)(=O)N1C(=O)c2ccccc2C1=O | 6 | 2 | 7 | -6 | 1 | 98
CN(C)c1ccc(-n2cccc2/C=C/[N+](=O)[O-])cc1 | 21 | 1 | 2 | -21 | 2 | 105
O=C(Nc1ccc(N2CCN(C(=O)c3cccs3)CC2)cc1)c1ccc(F)cc1 | 57 | 1 | -10 | -57 | 0 | 94
COc1cc(NC(=O)c2ccc3c(c2)OCCO3)ccc1NC(=O)c1ccccc1Cl | 89* | 1 | -17 | -89 | 0 | 101
Cc1cc(CN2CCCCC2C(=O)Nc2ccc(Oc3cccnc3)cc2)oc1C (centres undefined) | 79* | 1 | 9 | nt | -1 | 109
O=C(O)c1cc(N/N=C/c2c[nH]c3ccccc23)ccc1Cl | nt | 1 | 58* | nt | 5 | 96
CC(C)c1ccccc1-n1c(SCC(=O)N2CCN(c3ccccc3)CC2)nnc1-c1cccnc1 | 28 | -1 | 1 | nt | -3 | 103
